# Key:
# [1] = Cytotoxicity against human SVGp12 cells after 48 hrs by luminometric analysis; type: cell-based; conditions: SVGp12, 48 h
# [2] = Cytotoxicity against human 8226/DOX40 cells after 48 hrs by luminometric analysis; type: functional, cell-based
# Procedure, shortened: (§1)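 Tumor cells were cultured without HS-5 stromal cells and treated with increasing compound concentrations for 48 h. Luciferin substrate was added, cultures were incubated 30 min, and bioluminescence was read on a luminometer. Signal was normalized to the non-treated control, with each condition in quadruplicate, and IC50 was calculated.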
# [3] = Cytotoxicity against human HOBIT cells after 48 hrs by luminometric analysis; type: cell-based
# [4] = test system: RPMI-8226; assay: Cytotoxicity against human RPMI8226 cells after 48 hrs by luminometric analysis in presence of HS5 bone marrow stromal cells; type: functional, cell-based; conditions: RPMI-8226, 48 h
# Procedure, shortened: (§2)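 Tumor cells were co-cultured with HS-5 bone marrow stromal cells. For non-adherent tumors, stroma was seeded overnight, then tumor cells were overlaid and treated the next day. For adherent tumors, stroma and tumor cells were plated together overnight, then treated. Cells received increasing compound concentrations for 48 h. Luciferin was added for 30 min and bioluminescence read. Signal was normalized to the untreated control, in quadruplicate, and IC50 was calculated.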
# [5] = test system: RPMI-8226; assay: Ratio of IC50 for human RPMI8226 cells in absence of HS5 bone marrow stromal cells to IC50 for human RPMI8226 in presence of HS5 bone marrow stromal cells; type: functional
# [6] = Cytotoxicity against human OCILY17R cells after 48 hrs by luminometric analysis; type: functional, cell-based; procedure, shortened: as §1
# [7] = test system: NCI-H929 (Homo sapiens); assay: Cytotoxicity against human NCI-H929 cells after 48 hrs by luminometric analysis; conditions: NCI-H929, 48 h
# [8] = test system: PC-3; assay: Cytotoxicity against human PC3 cells after 48 hrs by luminometric analysis; type: functional, cell-based; conditions: PC-3, 48 h; procedure, shortened: as §1
# [9] = Cytotoxicity against human KMS34 cells after 48 hrs by luminometric analysis in presence of HS5 bone marrow stromal cells; type: functional, cell-based; conditions: KMS-34, 48 h; procedure, shortened: as §2
# [10] = Cytotoxicity against human KMS34 cells after 48 hrs by luminometric analysis; type: functional, cell-based; conditions: KMS-34, 48 h; procedure, shortened: as §1
# [11] = Cytotoxicity against human Farage cells after 48 hrs by luminometric analysis; type: functional, cell-based; procedure, shortened: as §1
# [12] = test system: PC-3; assay: Cytotoxicity against human PC3 cells after 48 hrs by luminometric analysis in presence of HS5 bone marrow stromal cells; type: functional, cell-based; conditions: PC-3, 48 h; procedure, shortened: as §2
# [13] = Cytotoxicity against human OCI-My5 cells after 48 hrs by luminometric analysis in presence of HS5 bone marrow stromal cells; type: functional, cell-based; conditions: OCI-My5, 48 h; procedure, shortened: as §2
# [14] = test system: L-363; assay: Cytotoxicity against human L363 cells after 48 hrs by luminometric analysis; type: functional, cell-based; conditions: L-363, 48 h; procedure, shortened: as §1
# [15] = test system: NCI-H929 (Homo sapiens); assay: Cytotoxicity against human NCI-H929 cells after 48 hrs by luminometric analysis in presence of HS5 bone marrow stromal cells; conditions: NCI-H929, 48 h
# [16] = Cytotoxicity against human 8226/DOX40 cells after 48 hrs by luminometric analysis in presence of HS5 bone marrow stromal cells; type: functional, cell-based; procedure, shortened: as §2
# [17] = Cytotoxicity against human OCILY17R cells after 48 hrs by luminometric analysis in presence of HS5 bone marrow stromal cells; type: functional, cell-based; procedure, shortened: as §2
# [18] = Cytotoxicity against human MM1S cells after 48 hrs by luminometric analysis; type: functional, cell-based; conditions: MM1.S; procedure, shortened: as §1
# [19] = test system: OPM-2; assay: Cytotoxicity against human OPM2 cells after 48 hrs by luminometric analysis in presence of HS5 bone marrow stromal cells; type: functional, cell-based; conditions: OPM-2, 48 h; procedure, shortened: as §2
# [20] = test system: MDA-MB-231; assay: Cytotoxicity against human MDA-MB-231 cells after 48 hrs by luminometric analysis in presence of HS5 bone marrow stromal cells; type: functional, cell-based; conditions: MDA-MB-231, 48 h; procedure, shortened: as §2
# [21] = Cytotoxicity against human THLE3 cells after 48 hrs by luminometric analysis; type: cell-based; conditions: THLE3, 48 h
# [22] = test system: HT; assay: Cytotoxicity against human HT cells after 48 hrs by luminometric analysis in presence of HS5 bone marrow stromal cells; type: functional, cell-based; procedure, shortened: as §2
# [23] = test system: OPM-2; assay: Cytotoxicity against human OPM2 cells after 48 hrs by luminometric analysis; type: functional, cell-based; conditions: OPM-2, 48 h; procedure, shortened: as §1
# [24] = test system: RPMI-8226; assay: Cytotoxicity against human RPMI8226 cells after 48 hrs by luminometric analysis; type: functional, cell-based; conditions: RPMI-8226, 48 h; procedure, shortened: as §1
# [25] = test system: HT; assay: Cytotoxicity against human HT cells after 48 hrs by luminometric analysis; type: functional, cell-based; procedure, shortened: as §1
# [26] = test system: MDA-MB-231; assay: Cytotoxicity against human MDA-MB-231 cells after 48 hrs by luminometric analysis; type: functional, cell-based; conditions: MDA-MB-231, 48 h; procedure, shortened: as §1
# [27] = Cytotoxicity against human MM1S cells after 48 hrs by luminometric analysis in presence of HS5 bone marrow stromal cells; type: functional, cell-based; conditions: MM1.S; procedure, shortened: as §2
# [28] = Cytotoxicity against human Farage cells after 48 hrs by luminometric analysis in presence of HS5 bone marrow stromal cells; type: functional, cell-based; procedure, shortened: as §2
# [29] = Cytotoxicity against human KU-812F cells after 48 hrs by luminometric analysis; type: functional, cell-based; procedure, shortened: as §1
# [30] = Cytotoxicity against human OCI-My5 cells after 48 hrs by luminometric analysis; type: functional, cell-based; conditions: OCI-My5, 48 h; procedure, shortened: as §1
# [31] = Cytotoxicity against human HS5 cells after 48 hrs by luminometric analysis; type: cell-based; conditions: HS5, 48 h
# [32] = Cytotoxicity against human KU-812F cells after 48 hrs by luminometric analysis in presence of HS5 bone marrow stromal cells; type: functional, cell-based; procedure, shortened: as §2
# [33] = test system: L-363; assay: Cytotoxicity against human L363 cells after 48 hrs by luminometric analysis in presence of HS5 bone marrow stromal cells; type: functional, cell-based; conditions: L-363, 48 h; procedure, shortened: as §2
SMILES,IC50 [2] [µM],IC50 [4] [µM],IC50 [7] [µM],IC50 [8] [µM],IC50 [11] [µM],IC50 [12] [µM],IC50 [15] [µM],IC50 [16] [µM],IC50 [18] [µM],IC50 [19] [µM],IC50 [20] [µM],IC50 [22] [µM],IC50 [23] [µM],IC50 [24] [µM],IC50 [25] [µM],IC50 [26] [µM],IC50 [27] [µM],IC50 [28] [µM],IC50 [29] [µM],IC50 [32] [µM],also measured
CC(=O)OC[C@]12Oc3ccc(-c4ccc5c(c4O)C(=O)C4=C(O)C[C@@H](C)[C@@H](OC(C)=O)[C@@]4(CO)O5)c(O)c3C(=O)C1=C(O)C[C@@H](C)[C@H]2OC(C)=O [DICERANDROL B],2.2,1.2,10.2,34,1.6,14.1,3.4,2.3,7.3,1.5,5.5,1.3,1.9,2.4,1.2,8.5,8,1.3,2.7,3.6,IC50 [1]: 13.7 µM; IC50 [3]: 9.2 µM; Ratio IC50 [5]: 2; IC50 [6]: 4.6 µM; IC50 [9]: 9.3 µM; IC50 [10]: 5.5 µM; IC50 [13]: 5.7 µM; IC50 [14]: 16.7 µM; IC50 [17]: 5.2 µM; IC50 [21]: 10 µM; IC50 [30]: 2.8 µM; IC50 [31]: 13 µM
CC(=O)OC[C@]12Oc3ccc(-c4ccc5c(c4O)C(=O)C4=C(O)C[C@@H](C)[C@@H](OC(C)=O)[C@@]4(COC(C)=O)O5)c(O)c3C(=O)C1=C(O)C[C@@H](C)[C@H]2OC(C)=O [DICERANDROL C],10,2.8,10.8,121,3.5,45.2,5.4,13.9,14.7,7.5,13.3,4,4.8,4.8,2.1,18.1,20.8,3.3,7.1,14.3,
CC(=O)O[C@@H]1[C@H](C)CC(O)=C2C(=O)c3c(ccc(-c4ccc5c(c4O)C(=O)C4=C(O)C[C@@H](C)[C@@H](OC(C)=O)[C@@]4(CO)O5)c3O)O[C@@]21CO [DICERANDROL A],22.8,,42.5,100,15.6,71.7,22.9,36.9,28.9,,38.4,,,,,43.3,33.3,14.8,24.6,46.6,
CC(=O)OC[C@]12Oc3c(-c4ccc5c(c4O)C(=O)C4=C(O)C[C@@H](C)[C@@H](OC(C)=O)[C@@]4(CO)O5)ccc(O)c3C(=O)C1=C(O)C[C@@H](C)[C@H]2OC(C)=O (relative stereo),15,8.9,54.5,122,12.4,66.3,35.2,21.6,37.1,10.5,34.2,9.9,12.7,12.9,10.8,43.4,47.1,10.5,14.6,24.2,IC50 [6]: 31.1 µM; IC50 [9]: 55.6 µM; IC50 [10]: 22.6 µM; IC50 [33]: 79.4 µM; IC50 [13]: 47.7 µM; IC50 [14]: 66 µM; IC50 [17]: 47.4 µM; IC50 [30]: 18.8 µM
CC(=O)OC[C@]12Oc3cccc(O)c3C(=O)C1=C(O)C[C@@H](C)[C@H]2OC(C)=O (relative stereo),11.6,34,188,1380,200,216,94.8,24.2,168,44.8,118,34.9,42.8,71.6,100,164,186,38.7,44.9,95.9,IC50 [6]: 1620 µM; IC50 [9]: 199 µM; IC50 [10]: 153 µM; IC50 [33]: 199 µM; IC50 [13]: 384 µM; IC50 [14]: 464 µM; IC50 [17]: 293 µM; IC50 [30]: 158 µM

# Reference: ChEMBL document CHEMBL2034906, “Inhibition of tumor cells interacting with stromal cells by xanthones isolated from a Costa Rican Penicillium sp” (J Nat Prod, 2012)
